Converted amounts (≈) assume the structure as drawn.
Assays:
[1] = molecular target: Phospholipase D2 (Homo sapiens, UniProt O14939); assay: Inhibition of PLD2 (unknown origin) expressed in human HEK cells by immunoprecipitation; type: cell-based
Method in brief: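 PLD1 or PLD2 immunoprecipitated from HEK-293 cell lysates and captured on plate with an antibody (ELISA format); 08:0 phosphatidylcholine substrate; released choline detected by Amplex Red readout.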

[2] = Unbound clearance in iv dosed rat administered as cassette dose; type: ADME, organism-based; conditions: in vivo
Method in brief: (§1)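 Rat IV clearance from cassette dosing; unbound clearance calculated as CL/fu.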

[3] = Microsomal stability in human liver microsomes assessed as intrinsic clearance; type: ADME, Microsome; conditions: read-out: CLH
Method in brief: (§2)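 Intrinsic clearance (CLint) determined in rat or human liver microsomes.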

[4] = Kinetic solubility of compound at pH 6.8; type: physicochemical; conditions: buffer, read-out: Kinetic_solubility
Method in brief: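 Kinetic solubility measured at pH 6.8.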

[5] = Microsomal stability in rat liver microsomes assessed as intrinsic clearance; type: ADME, Microsome; conditions: read-out: CLH; method in brief: as §2
[6] = Clearance in iv dosed rat administered as cassette dose; type: ADME, organism-based; conditions: in vivo; method in brief: as §1
[7] = molecular target: Phospholipase D1 (Homo sapiens) (UniProt Q13393); assay: Inhibition of PLD1 in human Calu-1 cells assessed as reduction in d9-phosphobutanol formation by mass spectrometry-based transphosphatidylation assay
[8] = tested on: MDR1 (P-gp); assay: Efflux ratio of apparent permeability from basolateral to apical side over apical to basolateral side in dog MDCK-MDR1 cells; type: ADME, cell-based, Canis lupus familiaris
Method in brief: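 Efflux ratio calculated as Papp(B–A)/Papp(A–B) across MDR1-transfected MDCK monolayers.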

[9] = molecular target: T1, Phospholipase D1 (Homo sapiens, UniProt Q13393); assay: Inhibition of PLD1 (unknown origin) expressed in human HEK cells by immunoprecipitation assay; type: cell-based
T1 sequence (Q13393 whole entry): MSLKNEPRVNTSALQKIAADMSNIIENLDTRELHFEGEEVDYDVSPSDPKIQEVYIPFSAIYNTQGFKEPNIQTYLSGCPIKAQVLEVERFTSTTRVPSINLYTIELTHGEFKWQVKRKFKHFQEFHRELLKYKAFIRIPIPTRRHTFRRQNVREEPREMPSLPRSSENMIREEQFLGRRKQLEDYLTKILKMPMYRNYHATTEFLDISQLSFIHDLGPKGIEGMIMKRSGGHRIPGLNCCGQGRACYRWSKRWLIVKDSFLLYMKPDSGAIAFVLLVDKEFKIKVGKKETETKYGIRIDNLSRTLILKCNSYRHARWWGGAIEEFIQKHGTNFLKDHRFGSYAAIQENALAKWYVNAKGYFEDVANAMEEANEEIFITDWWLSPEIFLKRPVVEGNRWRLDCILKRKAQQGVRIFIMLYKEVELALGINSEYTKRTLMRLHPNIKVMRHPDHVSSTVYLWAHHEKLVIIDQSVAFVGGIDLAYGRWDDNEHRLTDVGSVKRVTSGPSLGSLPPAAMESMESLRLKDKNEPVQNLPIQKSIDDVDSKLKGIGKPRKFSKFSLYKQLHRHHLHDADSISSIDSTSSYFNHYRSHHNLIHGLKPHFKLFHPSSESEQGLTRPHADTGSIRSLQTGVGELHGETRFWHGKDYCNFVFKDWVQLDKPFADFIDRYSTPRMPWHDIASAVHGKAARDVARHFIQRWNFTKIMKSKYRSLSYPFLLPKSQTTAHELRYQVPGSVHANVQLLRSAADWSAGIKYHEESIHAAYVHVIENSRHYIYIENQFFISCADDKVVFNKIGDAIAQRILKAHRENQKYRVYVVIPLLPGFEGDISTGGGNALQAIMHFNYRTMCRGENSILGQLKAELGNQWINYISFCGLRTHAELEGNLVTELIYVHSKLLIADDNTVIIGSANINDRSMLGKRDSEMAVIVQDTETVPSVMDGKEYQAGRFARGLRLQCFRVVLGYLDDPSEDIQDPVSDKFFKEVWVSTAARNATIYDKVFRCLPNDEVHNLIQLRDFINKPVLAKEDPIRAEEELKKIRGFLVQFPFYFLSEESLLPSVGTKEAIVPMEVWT

[10] = tested on: BCRP; assay: Efflux ratio of apparent permeability from basolateral to apical side over apical to basolateral side in dog MDCK-BCRP cells; type: ADME, cell-based, Canis lupus familiaris

Phospholipase D2, sequence (O14939 whole entry): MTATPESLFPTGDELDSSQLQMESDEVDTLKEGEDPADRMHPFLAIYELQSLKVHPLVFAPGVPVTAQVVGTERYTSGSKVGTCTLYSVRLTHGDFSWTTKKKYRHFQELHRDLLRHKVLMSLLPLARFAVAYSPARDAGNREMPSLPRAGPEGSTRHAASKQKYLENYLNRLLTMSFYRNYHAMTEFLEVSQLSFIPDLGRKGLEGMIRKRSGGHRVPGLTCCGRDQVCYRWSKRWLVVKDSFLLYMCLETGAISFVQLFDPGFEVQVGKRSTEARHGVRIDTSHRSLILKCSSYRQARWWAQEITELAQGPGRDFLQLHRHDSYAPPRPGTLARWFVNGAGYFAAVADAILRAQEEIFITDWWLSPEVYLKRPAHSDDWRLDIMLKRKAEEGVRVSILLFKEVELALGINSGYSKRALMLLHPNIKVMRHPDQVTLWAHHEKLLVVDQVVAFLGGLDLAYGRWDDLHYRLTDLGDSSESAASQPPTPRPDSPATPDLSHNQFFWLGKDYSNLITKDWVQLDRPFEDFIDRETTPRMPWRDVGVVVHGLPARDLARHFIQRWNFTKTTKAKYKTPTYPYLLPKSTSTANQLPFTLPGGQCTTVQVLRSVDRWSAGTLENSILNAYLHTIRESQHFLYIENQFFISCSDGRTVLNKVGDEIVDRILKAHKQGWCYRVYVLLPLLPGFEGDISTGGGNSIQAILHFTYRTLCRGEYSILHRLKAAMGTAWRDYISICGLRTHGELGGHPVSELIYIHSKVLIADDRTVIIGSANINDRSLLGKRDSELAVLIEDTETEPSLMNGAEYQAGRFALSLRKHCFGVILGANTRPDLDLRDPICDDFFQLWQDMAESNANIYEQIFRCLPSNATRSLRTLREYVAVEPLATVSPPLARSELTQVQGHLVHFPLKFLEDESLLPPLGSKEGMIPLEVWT

Row | SMILES | IC50 [1] [nM] | CL free [2] [mL/min/kg] | CLint scaled [3] [mL/min/kg] | solubility kinetic [4] [µg/mL] | CLint scaled [5] [mL/min/kg] | clearance [6] [mL/min/kg] | IC50 [7] [nM] | efflux ratio [8] | IC50 [9] [nM] | efflux ratio [10]
1 | C[C@@H](CN1CCC2(CC1)C(=O)NCN2c1cccc(F)c1)NC(=O)c1ccc(Br)cc1 | 67 | > 3800 | 89 | 3.8 (≈ 7.76 µM) | 312 | 36 | – | – | – | –
2 | C[C@@H]1CN(C(=O)[C@H](C)N2CCC(n3c(=O)[nH]c4ccccc43)CC2)Cc2ccccc21 | 320 | – | > 200 | – | > 300 | – | 6 | 22 | 100 | –
3 | CC(=O)N(C)CCN1CCC(n2c(=O)[nH]c3cc(Cl)ccc32)CC1 | > 10000 | – | – | – | – | – | 180 | 24 | 130 | –
4 | C[C@@H](CN1CCC(n2c(=O)[nH]c3ccccc32)CC1)NC(=O)c1ccc(F)cc1 | 5600 | – | < 4 | – | 170 | – | 16 | 82 | 33 | –
5 | C[C@@H](CN1CCC2(CC1)OC(=O)Nc1cccnc12)NC(=O)c1ccc(F)cc1 | 4100 | 83 | 13 | 59 (≈ 148 µM) | 48 | 40 | 54 | 68 | 200 | –
6 | C[C@@H](CN1CCC2(CC1)NC(=O)Nc1ccccc12)NC(=O)c1ccc(F)cc1 | > 10000 | 74 | 14 | 51 (≈ 129 µM) | 66 | 15 | 720 | 67 | 280 | –
7 | C[C@@H]1CNCCN1C(=O)[C@H](C)N1CCC(n2c(=O)[nH]c3ccccc32)CC1 | – | – | 12 | – | 84 | – | 180 | 5.4 | 140 | –
8 | C[C@@H]1CN(C(=O)[C@H](C)N2CCC(n3c(=O)[nH]c4ccccc43)CC2)CCN1 | – | 73 | < 5 | – | 29 | 39 | 190 | 13 | 320 | –
9 | C[C@@H](C(=O)N1CCNC(C)(C)C1)N1CCC(n2c(=O)[nH]c3ccccc32)CC1 | 7000 | 73 | 8 | – | 56 | 39 | 280 | 5.2 | 360 | –
10 | C[C@@H](CN1CCC2(CC1)OC(=O)Nc1cc(F)ccc12)NC(=O)c1ccc(F)cc1 | 1000 | – | 68 | – | 250 | – | 78 | 42 | 71 | –
11 | C[C@@H](CN1CCC2(CC1)c1ccccc1NC(=O)N2C)NC(=O)c1ccc(F)cc1 | > 10000 | – | 39 | 71 (≈ 173 µM) | 113 | – | > 10000 | 93 | > 10000 | –
12 | C[C@@H](CN1CCC2(CC1)OC(=O)NC[C@H]2c1cccc(F)c1)NC(=O)c1ccc(F)cc1 | 64 | 308 | 38 | 61 (≈ 138 µM) | 394 | 119 | 2 | 12 | 22 | –
13 | C[C@@H](CN1CCC(c2n[nH]c3ccccc23)CC1)NC(=O)c1ccc(F)cc1 | > 10000 | – | 42 | – | 311 | – | 4200 | 8 | 970 | –
14 | C[C@@H](C(=O)N1CCC(F)(F)C1)N1CCC(n2c(=O)[nH]c3ccccc32)CC1 | 2900 | 192 | 10 | – | > 300 | 34 | 1200 | 2.5 | 170 | 1.2
15 | C[C@H]1CN(C(=O)[C@H](C)N2CCC(n3c(=O)[nH]c4ccccc43)CC2)CCN1 | 1100 | 73 | < 5 | – | < 10 | 39 | 160 | 5.5 | 76 | 2.3
16 | C[C@@H](CN1CCC(N2CCNC2=O)CC1)NC(=O)c1ccc(F)cc1 | > 10000 | – | < 4 | – | 16 | – | > 10000 | 7.7 | > 10000 | –
17 | CC[C@H]1CN(C(=O)[C@H](C)N2CCC(n3c(=O)[nH]c4ccccc43)CC2)CCN1 | 920 | – | < 4 | – | 59 | – | 44 | 50 | 68 | –
18 | C[C@@H](CN1CCC2(CC1)CC(=O)Nc1ccccc12)NC(=O)c1ccc(F)cc1 | > 10000 | 42 | 28 | 59 (≈ 149 µM) | 83 | 8.6 | 460 | 11 | 490 | –
19 | C[C@@H](CN1CCC(n2c(=O)oc3ccccc32)CC1)NC(=O)c1ccc(F)cc1 | > 10000 | – | 23 | – | 314 | – | > 10000 | 2 | 9300 | –
20 | C[C@@H]1CN(C(=O)[C@H](C)N2CCC(n3c(=O)[nH]c4ccccc43)CC2)C[C@H](C)N1 | 200 | 68 | 6.9 | – | 43 | 45 | 32 | 14 | 40 | –
21 | C[C@@H](CN1CCC2(CC1)OC(=O)Nc1ccncc12)NC(=O)c1ccc(F)cc1 | 3200 | 69 | 12 | 58 (≈ 146 µM) | 50 | 48 | 78 | 47 | 110 | –
22 | C[C@@H](CN1CCC2(CC1)OC(=O)Nc1ccccc12)NC(=O)c1ccc(F)cc1 | 1300 | 172 | 39 | 76 (≈ 191 µM) | 103 | 40 | 74 | 218 | 66 | –
23 | C[C@@H](C(=O)N1CCOCC1)N1CCC(n2c(=O)[nH]c3ccccc32)CC1 | > 10000 | – | < 5 | – | 162 | 13 | 560 | 36 | 380 | 1.5
24 | C[C@@H](CN1CCC(N2C(=O)Cc3ccccc32)CC1)NC(=O)c1ccc(F)cc1 | > 10000 | – | 42 | – | 311 | – | 1100 | 8 | 1200 | –
